# Columns and labels:
# Leishmania donovani [1] = test: Antiparasitic activity against Leishmania donovani MHOM/SD/1962/1S-Cl2d axenic amastigotes at 50 uM by alamar blue assay; type: functional
# [2] = Cytotoxicity against human THP1 cells at 50 uM after 48 hrs by alamar blue assay; type: cell-based; details: THP-1 cells, read-out: INH
# In short: (§1)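 THP-1 cells in complete RPMI-1640, 10% FCS, added to compounds in medium with DMSO, triplicate, 48 h at 37 °C, 5% CO2; alamarBlue added, 3 h further incubation, fluorescence ex 544/em 590 nm; % growth inhibition.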
# Leishmania donovani [3] = test: Antiparasitic activity against Leishmania donovani MHOM/SD/1962/1S-Cl2d amastigotes in human THP1 cells at 50 uM after 48 hrs by microplate reader; type: functional; details: THP-1, 48 h
# Leishmania donovani [4] = test: Antiparasitic activity against Leishmania donovani MHOM/SD/1962/1S-Cl2d amastigotes in human THP1 cells at 25 uM after 48 hrs by microplate reader; type: functional; details: THP-1, 48 h
# Leishmania donovani [5] = test: Antiparasitic activity against Leishmania donovani MHOM/SD/1962/1S-Cl2d amastigotes in human THP1 cells at 12.5 uM after 48 hrs by microplate reader; type: functional; details: THP-1, 48 h
# [6] = Cytotoxicity against human THP1 cells at 12.5 uM after 48 hrs by alamar blue assay; type: cell-based; details: THP-1 cells, read-out: INH; in short: as §1
# [7] = Cytotoxicity against human THP1 cells at 25 uM after 48 hrs by alamar blue assay; type: cell-based; details: THP-1 cells, read-out: INH; in short: as §1
# Leishmania amazonensis [8] = test: Antiparasitic activity against Leishmania amazonensis assessed as survival index at 136 uM; type: functional
# Leishmania amazonensis [9] = test: Antiparasitic activity against Leishmania amazonensis assessed as survival index at 68 uM; type: functional
# [10] = Toxicity against peritoneal macrophages assessed as survival induces at 136 uM; type: cell-based, Peritoneal macrophage cell; details: read-out: Survival
# [11] = Toxicity against peritoneal macrophages assessed as survival induces at 68 uM; type: cell-based, Peritoneal macrophage cell; details: read-out: Survival
# Leishmania donovani [12] = test: Antiparasitic activity against Leishmania donovani MHOM/SD/1962/1S-Cl2d axenic amastigotes at 15 uM by alamar blue assay; type: functional
# Leishmania donovani [13] = test: Antiparasitic activity against Leishmania donovani MHOM/SD/1962/1S-Cl2d axenic amastigotes at 1 uM by alamar blue assay; type: functional
# Leishmania donovani [14] = test: Antileishmanial activity against Leishmania donovani promastigotes; type: functional, organism-based
# Leishmania donovani [15] = test: Antileishmanial activity against Leishmania donovani amastigotes; type: functional, organism-based
# Leishmania donovani [16] = test: Antileishmanial activity against Leishmania donovani infected golden hamster assessed as reduction of parasite burden at 10 mg/kg after 6 weeks; type: functional; set-up: scale not given: the % may be the effect or the level left
smiles,measurement,setting,value
CC(=O)OC[C@]12CC[C@]3(C(C)C)C1=C1[C@H](C[C@@H]4[C@@]5(C)CC[C@H](OC(C)=O)C(C)(C)[C@@H]5CC[C@@]4(C)[C@]1(C)CC2)n1c(=O)n(Cc2ccccc2)c(=O)n13,inhibition at 50 µM,Leishmania donovani [1],25%
CCC(=O)OC[C@]12CC[C@]3(C(C)C)C1=C1[C@H](C[C@@H]4[C@@]5(C)CC[C@H](OC(=O)CC)C(C)(C)[C@@H]5CC[C@@]4(C)[C@]1(C)CC2)n1c(=O)n(C)c(=O)n13,"cytotoxicity at 48 h, 50 µM",[2],16%
same,inhibition at 50 µM,Leishmania donovani [3],83%
same,inhibition at 25 µM,Leishmania donovani [4],55%
same,inhibition at 12.5 µM,Leishmania donovani [5],18%
same,inhibition at 50 µM,Leishmania donovani [1],93%
same,"cytotoxicity at 48 h, 12.5 µM",[6],5%
same,"cytotoxicity at 48 h, 25 µM",[7],15%
CCCCn1c(=O)n2n(c1=O)[C@]1(C(C)C)CC[C@]3(COC(C)=O)CC[C@]4(C)C(=C31)[C@@H]2C[C@@H]1[C@@]2(C)CC[C@H](OC(C)=O)C(C)(C)[C@@H]2CC[C@]14C,inhibition at 50 µM,Leishmania donovani [1],49%
CC(=O)OC[C@]12CC[C@]3(C(C)C)C1=C1[C@H](C[C@@H]4[C@@]5(C)CC[C@H](OC(C)=O)C(C)(C)[C@@H]5CC[C@@]4(C)[C@]1(C)CC2)n1c(=O)[nH]c(=O)n13,"cytotoxicity at 48 h, 50 µM",[2],97%
same,inhibition at 25 µM,Leishmania donovani [4],55%
same,inhibition at 12.5 µM,Leishmania donovani [5],4.8%
same,inhibition at 50 µM,Leishmania donovani [1],88%
same,"cytotoxicity at 48 h, 12.5 µM",[6],0%
same,"cytotoxicity at 48 h, 25 µM",[7],2.4%
CC(C)[C@@]12CC[C@]3(CO)CC[C@]4(C)C(=C31)[C@H](C[C@@H]1[C@@]3(C)CC[C@H](O)C(C)(C)[C@@H]3CC[C@]14C)n1c(=O)n(-c3ccccc3)c(=O)n12,inhibition at 50 µM,Leishmania donovani [1],48%
C=C(C)[C@@H]1CC[C@]2(C=O)CC[C@]3(C)[C@H](CC[C@@H]4[C@@]5(C)CC[C@H](O)C(C)(C)[C@@H]5CC[C@]43C)[C@@H]12 [BETULINALDEHYDE],survival at 136 µM,Leishmania amazonensis [8],12%
same,survival at 68 µM,Leishmania amazonensis [9],42%
same,viability at 136 µM,[10],70%
same,viability at 68 µM,[11],80%
CC(=O)OC[C@]12CC[C@]3(C(C)C)C1=C1[C@H](C[C@@H]4[C@@]5(C)CC[C@H](OC(C)=O)C(C)(C)[C@@H]5CC[C@@]4(C)[C@]1(C)CC2)n1c(=O)n(-c2ccc(Cl)cc2)c(=O)n13,inhibition at 50 µM,Leishmania donovani [1],30%
CC(C)C(=O)OC[C@]12CC[C@]3(C(C)C)C1=C1[C@H](C[C@@H]4[C@@]5(C)CC[C@H](OC(=O)C(C)C)C(C)(C)[C@@H]5CC[C@@]4(C)[C@]1(C)CC2)n1c(=O)n(C)c(=O)n13,inhibition at 15 µM,Leishmania donovani [12],19%
CC(=O)OC[C@]12CC[C@]3(C(C)C)C1=C1[C@H](C[C@@H]4[C@@]5(C)CC[C@H](OC(C)=O)C(C)(C)[C@@H]5CC[C@@]4(C)[C@]1(C)CC2)n1c(=O)n(-c2ccc4c(c2)CCC4)c(=O)n13,inhibition at 50 µM,Leishmania donovani [1],23%
CCCC(=O)OC[C@]12CC[C@]3(C(C)C)C1=C1[C@H](C[C@@H]4[C@@]5(C)CC[C@H](OC(=O)CCC)C(C)(C)[C@@H]5CC[C@@]4(C)[C@]1(C)CC2)n1c(=O)n(C)c(=O)n13,inhibition at 15 µM,Leishmania donovani [12],26%
CC(C)[C@@]12CC[C@]3(COC(=O)c4ccccc4)CC[C@]4(C)C(=C31)[C@H](C[C@@H]1[C@@]3(C)CC[C@H](OC(=O)c5ccccc5)C(C)(C)[C@@H]3CC[C@]14C)n1c(=O)n(-c3ccccc3)c(=O)n12,inhibition at 50 µM,Leishmania donovani [1],0%
CC(=O)OC[C@]12CC[C@]3(C(C)C)C1=C1[C@H](C[C@@H]4[C@@]5(C)CC[C@H](OC(C)=O)C(C)(C)[C@@H]5CC[C@@]4(C)[C@]1(C)CC2)n1c(=O)n(-c2ccccc2)c(=O)n13,inhibition at 50 µM,Leishmania donovani [1],36%
CC(C)[C@@]12CC[C@]3(COC(=O)C4CCCCC4)CC[C@]4(C)C(=C31)[C@H](C[C@@H]1[C@@]3(C)CC[C@H](OC(=O)C5CCCCC5)C(C)(C)[C@@H]3CC[C@]14C)n1c(=O)n(C(C)(C)C)c(=O)n12,inhibition at 50 µM,Leishmania donovani [1],4.8%
CC(=O)OC[C@]12CC[C@]3(C(C)C)C1=C1[C@H](C[C@@H]4[C@@]5(C)CC[C@H](OC(C)=O)C(C)(C)[C@@H]5CC[C@@]4(C)[C@]1(C)CC2)n1c(=O)n(-c2ccc(C(C)=O)cc2)c(=O)n13,inhibition at 50 µM,Leishmania donovani [1],45%
C[C@@H]1[C@H](O)[C@@H](C)/C=C/C=C/C=C/C=C/C=C/C=C/C=C/[C@H](O[C@@H]2O[C@H](C)[C@@H](O)[C@H](N)[C@@H]2O)C[C@@H]2O[C@](O)(C[C@@H](O)C[C@@H](O)[C@H](O)CC[C@@H](O)C[C@@H](O)CC(=O)O[C@H]1C)C[C@H](O)[C@H]2C(=O)O [AMPHOTERICIN B],inhibition at 1 µM,Leishmania donovani [13],> 90%
CC(=O)OC[C@]12CC[C@]3(C(C)C)C1=C1[C@H](C[C@@H]4[C@@]5(C)CC[C@H](OC(C)=O)C(C)(C)[C@@H]5CC[C@@]4(C)[C@]1(C)CC2)n1c(=O)n(-c2ccc(F)cc2)c(=O)n13,inhibition at 50 µM,Leishmania donovani [1],48%
CC(=O)OC[C@]12CC[C@]3(C(C)C)C1=C1[C@H](C[C@@H]4[C@@]5(C)CC[C@H](OC(C)=O)C(C)(C)[C@@H]5CC[C@@]4(C)[C@]1(C)CC2)n1c(=O)n(-c2cccc4ccccc24)c(=O)n13,inhibition at 50 µM,Leishmania donovani [1],58%
CC(C)[C@@]12CC[C@]3(COC(=O)c4ccccc4)CC[C@]4(C)C(=C31)[C@H](C[C@@H]1[C@@]3(C)CC[C@H](OC(=O)c5ccccc5)C(C)(C)[C@@H]3CC[C@]14C)n1c(=O)n(C)c(=O)n12,inhibition at 50 µM,Leishmania donovani [1],0%
C=C(C)[C@@H]1CC[C@]2(C(=O)O)CC[C@]3(C)[C@H](CC[C@@H]4[C@@]5(C)CC[C@H](O)C(C)(C)[C@@H]5CC[C@]43C)[C@@H]12 [BETULINIC ACID],IC50,Leishmania donovani [14],2.6 µM
same,IC50,Leishmania donovani [15],4.1 µM
same,Activity,Leishmania donovani [16],92%
CC(=O)OC[C@]12CC[C@]3(C(C)C)C1=C1[C@H](C[C@@H]4[C@@]5(C)CC[C@H](OC(C)=O)C(C)(C)[C@@H]5CC[C@@]4(C)[C@]1(C)CC2)n1c(=O)n(C)c(=O)n13,"cytotoxicity at 48 h, 50 µM",[2],94%
same,inhibition at 12.5 µM,Leishmania donovani [5],60%
same,inhibition at 50 µM,Leishmania donovani [1],98%
same,"cytotoxicity at 48 h, 12.5 µM",[6],39%
same,"cytotoxicity at 48 h, 25 µM",[7],78%
CC(=O)OC[C@]12CC[C@]3(C(C)C)C1=C1[C@H](C[C@@H]4[C@@]5(C)CC[C@H](OC(C)=O)C(C)(C)[C@@H]5CC[C@@]4(C)[C@]1(C)CC2)n1c(=O)n(-c2cccc([N+](=O)[O-])c2)c(=O)n13,inhibition at 50 µM,Leishmania donovani [1],30%
CC(C)[C@@]12CC[C@]3(CO)CC[C@]4(C)C(=C31)[C@H](C[C@@H]1[C@@]3(C)CC[C@H](O)C(C)(C)[C@@H]3CC[C@]14C)n1c(=O)n(C)c(=O)n12,inhibition at 50 µM,Leishmania donovani [1],50%
COc1cccc(-n2c(=O)n3n(c2=O)[C@]2(C(C)C)CC[C@]4(COC(C)=O)CC[C@]5(C)C(=C42)[C@@H]3C[C@@H]2[C@@]3(C)CC[C@H](OC(C)=O)C(C)(C)[C@@H]3CC[C@]25C)c1,inhibition at 50 µM,Leishmania donovani [1],44%
CC(C)[C@@]12CC[C@]3(COC(=O)C4CCCCC4)CC[C@]4(C)C(=C31)[C@H](C[C@@H]1[C@@]3(C)CC[C@H](OC(=O)C5CCCCC5)C(C)(C)[C@@H]3CC[C@]14C)n1c(=O)n(C)c(=O)n12,inhibition at 50 µM,Leishmania donovani [1],5.5%
CCn1c(=O)n2n(c1=O)[C@]1(C(C)C)CC[C@]3(COC(C)=O)CC[C@]4(C)C(=C31)[C@@H]2C[C@@H]1[C@@]2(C)CC[C@H](OC(C)=O)C(C)(C)[C@@H]2CC[C@]14C,"cytotoxicity at 48 h, 50 µM",[2],48%
same,inhibition at 25 µM,Leishmania donovani [4],53%
same,inhibition at 12.5 µM,Leishmania donovani [5],0%
same,inhibition at 50 µM,Leishmania donovani [1],88%
same,"cytotoxicity at 48 h, 12.5 µM",[6],8.5%
same,"cytotoxicity at 48 h, 25 µM",[7],13%
